Reference: ChEMBL document CHEMBL2417474, “Synthesis, antiproliferative and anti-inflammatory activities of some novel 6-aryl-2-(p-(methanesulfonyl)phenyl)-4,5-dihydropyridazi-3(2H)-ones” (Eur J Med Chem, 2013)

Experiments:
Format in all cases: functional
[1] = tested on: OVCAR-8; assay: Growth inhibition of human OVCAR8 cells assessed as cell growth at 10 uM after 48 hrs by sulforhodamine B assay; settings: OVCAR-8, 48 h, read-out: Activity
[2] = tested on: IGROV-1; assay: Growth inhibition of human IGROV1 cells after 48 hrs by sulforhodamine B assay; settings: IGROV-1, 48 h
Procedure, shortened: (§1)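 NCI 60-cell-line panel grown in RPMI-type medium with 5% fetal calf serum and 2 mM L-glutamine. Cells preincubated 24 h, then exposed continuously for 48 h to compound in DMSO at 10^-4 to 10^-8 M (five 10-fold levels). Growth read by SRB protein stain. GI50 is the concentration giving a 50% reduction in net protein increase relative to control cells.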

[3] = tested on: ACHN; assay: Growth inhibition of human ACHN cells assessed as cell growth at 10 uM after 48 hrs by sulforhodamine B assay; settings: read-out: Activity
[4] = tested on: COLO 205; assay: Growth inhibition of human COLO205 cells assessed as cell growth at 10 uM after 48 hrs by sulforhodamine B assay; settings: COLO 205, 48 h, read-out: Activity
[5] = tested on: OVCAR-5; assay: Growth inhibition of human OVCAR5 cells after 48 hrs by sulforhodamine B assay; settings: OVCAR-5, 48 h
Procedure, shortened: (§2)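 NCI 60-cell-line panel. Cells were grown in medium with 5% fetal calf serum and 2 mM L-glutamine, then preincubated 24 h in plates. Compounds were added from DMSO at five 10-fold concentrations from 100 to 0.01 µM and left on cells continuously for 48 h. Cell growth was read by sulforhodamine B protein stain. GI50 is the concentration that halves net protein increase relative to control cells.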

[6] = Growth inhibition of human NCI-ADR-RES cells assessed as cell growth at 10 uM after 48 hrs by sulforhodamine B assay; settings: read-out: Activity
[7] = tested on: SK-OV-3; assay: Growth inhibition of human SKOV3 cells assessed as cell growth at 10 uM after 48 hrs by sulforhodamine B assay; settings: SK-OV-3, 48 h, read-out: Activity
[8] = tested on: A498; assay: Growth inhibition of human A498 cells after 48 hrs by sulforhodamine B assay; settings: A498, 48 h; procedure, shortened: as §1
[9] = tested on: 786-0; assay: Growth inhibition of human 786-0 cells after 48 hrs by sulforhodamine B assay; settings: 786-0, 48 h; procedure, shortened: as §1
[10] = tested on: SW-620; assay: Growth inhibition of human SW620 cells assessed as cell growth at 10 uM after 48 hrs by sulforhodamine B assay; settings: SW-620, 48 h, read-out: Activity
Procedure, shortened: (§3)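 Single-dose NCI screen. Tumor lines were cultured in medium with 5% fetal calf serum and 2 mM L-glutamine, preincubated 24 h, then given compound in DMSO. After 48 h continuous exposure, cell growth was estimated by sulforhodamine B protein assay.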

[11] = tested on: NCI-H23; assay: Growth inhibition of human NCI-H23 cells assessed as cell growth at 10 uM after 48 hrs by sulforhodamine B assay; settings: NCI-H23, 48 h, read-out: Activity
[12] = tested on: SK-OV-3; assay: Growth inhibition of human SKOV3 cells after 48 hrs by sulforhodamine B assay; settings: SK-OV-3, 48 h; procedure, shortened: as §2
[13] = tested on: SF-268; assay: Growth inhibition of human SF268 cells after 48 hrs by sulforhodamine B assay; settings: SF-268, 48 h; procedure, shortened: as §2
[14] = tested on: ACHN; assay: Growth inhibition of human ACHN cells after 48 hrs by sulforhodamine B assay; procedure, shortened: as §1
[15] = tested on: SNB-75; assay: Growth inhibition of human SNB75 cells after 48 hrs by sulforhodamine B assay; settings: SNB-75, 48 h; procedure, shortened: as §2
[16] = Growth inhibition of human EKVX cells after 48 hrs by sulforhodamine B assay; procedure, shortened: as §1
[17] = tested on: MCF7; assay: Growth inhibition of human MCF7 cells after 48 hrs by sulforhodamine B assay; settings: MCF7, 48 h; procedure, shortened: as §1
[18] = tested on: A549; assay: Growth inhibition of human A549/ATCC cells assessed as cell growth at 10 uM after 48 hrs by sulforhodamine B assay; settings: A549, 48 h, read-out: Activity
[19] = tested on: HCT-15; assay: Growth inhibition of human HCT15 cells after 48 hrs by sulforhodamine B assay; settings: HCT-15, 48 h; procedure, shortened: as §1
[20] = tested on: IGROV-1; assay: Growth inhibition of human IGROV1 cells assessed as cell growth at 10 uM after 48 hrs by sulforhodamine B assay; settings: IGROV-1, 48 h, read-out: Activity
[21] = Growth inhibition of human Hs 578T cells after 48 hrs by sulforhodamine B assay; procedure, shortened: as §1
[22] = tested on: K562; assay: Growth inhibition of human K562 cells after 48 hrs by sulforhodamine B assay; settings: K562, 48 h; procedure, shortened: as §1
[23] = tested on: UACC-257; assay: Growth inhibition of human UACC257 cells assessed as cell growth at 10 uM after 48 hrs by sulforhodamine B assay; settings: UACC-257, 48 h, read-out: Activity; procedure, shortened: as §3
[24] = tested on: SNB-75; assay: Growth inhibition of human SNB75 cells assessed as cell growth at 10 uM after 48 hrs by sulforhodamine B assay; settings: SNB-75, 48 h, read-out: Activity
[25] = tested on: HCT-116; assay: Growth inhibition of human HCT116 cells after 48 hrs by sulforhodamine B assay; settings: HCT-116, 48 h; procedure, shortened: as §1
[26] = tested on: Rattus norvegicus; assay: Antiinflammatory activity in Wistar rat assessed as inhibition of carrageenan-induced paw edema at 0.05 mmol/kg, po administered 30 mins prior challenge measured after 5 hrs
Procedure, shortened: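 Wistar rats of either sex, 150–175 g, fasted 16 h, 6 per group. Dosed orally at 0.05 mmol/kg, suspended in 1% CMC in water (10 ml/kg). 30 min later, 0.1 ml of 1% carrageenan in saline injected subplantar into the left hind paw. Paw volume read by plethysmometer at 0, 3 and 5 h. % inhibition = (1 − Vt/Vc) × 100 against the vehicle group.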

[27] = tested on: K562; assay: Growth inhibition of human K562 cells assessed as cell growth at 10 uM after 48 hrs by sulforhodamine B assay; settings: K562, 48 h, read-out: Activity
[28] = tested on: SF-295; assay: Growth inhibition of human SF295 cells after 48 hrs by sulforhodamine B assay; settings: SF-295, 48 h; procedure, shortened: as §2
[29] = tested on: OVCAR-8; assay: Growth inhibition of human OVCAR8 cells after 48 hrs by sulforhodamine B assay; settings: OVCAR-8, 48 h; procedure, shortened: as §2
[30] = tested on: M14; assay: Growth inhibition of human M14 cells assessed as cell growth at 10 uM after 48 hrs by sulforhodamine B assay; settings: M14, 48 h, read-out: Activity
[31] = read-out: LC50 (the source's name)

CCc1ccc(C2=NN(c3ccc(S(C)(=O)=O)cc3)C(=O)CC2)cc1
growth at 10 µM [1]: 39.1%
GI50 [2]: 1.48 µM
LC50 [2]: > 100 µM
TGI [2]: 55.2 µM
growth at 10 µM [3]: 46%
growth at 10 µM [4]: 22.5%
GI50 [5]: 8.51 µM
TGI [5]: > 100 µM
CC50 [5, 31]: > 100 µM
growth at 10 µM [6]: 6.7%
growth at 10 µM [7]: 28.7%
GI50 [8]: 0.14 µM
TGI [8]: 2.3 µM
CC50 [8, 31]: > 100 µM
GI50 [9]: 5.13 µM
LC50 [9]: > 100 µM
TGI [9]: 80.3 µM
growth at 10 µM [10]: 12.4%
growth at 10 µM [11]: -4.83%
GI50 [12]: 2.44 µM
LC50 [12]: > 100 µM
TGI [12]: 19.6 µM
GI50 [13]: 6.99 µM
TGI [13]: > 100 µM
CC50 [13, 31]: > 100 µM
GI50 [14]: 8.59 µM
LC50 (concentration killing 50% of starting cells) [14]: > 100 µM
TGI [14]: > 100 µM
GI50 [15]: 1.32 µM
TGI [15]: > 7.89 µM
CC50 [15, 31]: > 100 µM
GI50 [16]: 4.19 µM
TGI [16]: 96.7 µM
CC50 [16, 31]: > 100 µM
GI50 [17]: 3.13 µM
LC50 (concentration killing 50% of cells) [17]: > 100 µM
TGI [17]: > 100 µM
growth at 10 µM [18]: 35.6%
GI50 [19]: 1.9 µM
LC50 [19]: > 100 µM
TGI [19]: > 100 µM
growth at 10 µM [20]: 37.4%
GI50 [21]: 0.83 µM
LC50 (concentration giving 50% net cell kill) [21]: > 100 µM
TGI [21]: 6.89 µM
GI50 [22]: 0.42 µM
TGI [22]: > 100 µM
CC50 [22, 31]: > 100 µM
growth at 10 µM [23]: 59.1%
growth at 10 µM [24]: 16.7%
GI50 [25]: 0.73 µM
LC50 (concentration killing 50% of cells) [25]: > 100 µM
TGI [25]: > 100 µM
inhibition in vivo at 50 µmol/kg [26]: 65.7%
growth at 10 µM [27]: 10.4%
GI50 [28]: 0.93 µM
LC50 (concentration killing 50% of cells present at start) [28]: > 100 µM
TGI [28]: 8.73 µM
GI50 [29]: 3.25 µM
LC50 [29]: > 100 µM
TGI [29]: > 100 µM
growth at 10 µM [30]: 5.99%

O=c1[nH]cc(F)c(=O)[nH]1 [FLUOROURACIL]
GI50 [2]: 1.22 µM
GI50 [5]: 10.9 µM
GI50 [8]: 0.35 µM
GI50 [9]: 0.72 µM
GI50 [12]: 21.8 µM
GI50 [13]: 1.62 µM
GI50 [14]: 0.29 µM
GI50 [15]: 78.7 µM
GI50 [16]: 61.8 µM
GI50 [17]: 0.07 µM
GI50 [19]: 0.11 µM
GI50 [21]: 9.77 µM
GI50 [22]: 3.58 µM
GI50 [25]: 0.22 µM
GI50 [28]: 0.22 µM
GI50 [29]: 1.74 µM
